The pIC50 is the IC50 on a negative log10 scale, so that one unit is a factor of ten. One may read the ΔTm as the change in melting temperature against a reference sample.

The source of these data is ChEMBL document CHEMBL4390639, “Design, Synthesis, and Biological Evaluation of Novel Allosteric Protein Disulfide Isomerase Inhibitors” (J Med Chem, 2019).

A short description of data set [1]: Cytotoxicity against human NU04 cells assessed as inhibition of cell growth measured after 72 hrs by MTT assay. In kind it is functional, cell-based. In outline:
(§1)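 A172 and NU04 cells were seeded at 4000 cells/well and U87MG at 5000 cells/well, incubated overnight at 37 °C, 5% CO2, then exposed to compound or vehicle for 72 h. MTT (3 mg/mL) was added for 4 h, formazan was dissolved in DMSO, and absorbance was read at 570 nm. IC50 came from nonlinear regression; mean ± SD of at least three experiments.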
In general terms: Formazan colour is commonly taken as a measure of viable cells.

Data set [2] can be described thus: Solubility of the compound in DMSO. Type of data set: physicochemical.
Data set [3] deals with U-87 MG. The experiment in a line: Cytotoxicity against human U87MG cells assessed as inhibition of cell growth measured after 72 hrs by MTT assay. In kind it is functional, cell-based, U-87MG ATCC. The conditions noted are these: u-87mg atcc. Put shortly: as §1
Data set [4] deals with T1, Protein disulfide-isomerase (Homo sapiens, UniProt P07237). The experiment in a line: Inhibition of recombinant human N-terminal His-tagged PDI expressed in Escherichia coli BL21 (DE3) pLysS assessed as reduction in enzyme-mediated bovine insulin aggregation.
Target sequence in this assay (P07237 whole entry): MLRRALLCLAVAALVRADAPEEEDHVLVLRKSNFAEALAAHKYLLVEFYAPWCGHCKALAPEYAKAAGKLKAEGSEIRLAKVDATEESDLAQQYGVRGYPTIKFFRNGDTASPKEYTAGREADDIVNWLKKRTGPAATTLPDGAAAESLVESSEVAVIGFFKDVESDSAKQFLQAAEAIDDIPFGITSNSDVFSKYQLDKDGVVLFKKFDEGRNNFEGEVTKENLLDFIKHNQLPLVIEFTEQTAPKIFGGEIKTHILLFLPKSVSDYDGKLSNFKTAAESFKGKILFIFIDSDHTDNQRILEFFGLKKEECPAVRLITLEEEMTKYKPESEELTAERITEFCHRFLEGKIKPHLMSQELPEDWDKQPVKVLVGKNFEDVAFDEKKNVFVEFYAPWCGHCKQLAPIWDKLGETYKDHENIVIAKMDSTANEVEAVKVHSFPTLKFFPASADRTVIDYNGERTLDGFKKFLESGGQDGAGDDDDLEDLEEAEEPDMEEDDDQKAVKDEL
Data set [5] relates to A 172. The experiment in a line: Cytotoxicity against human A172 cells assessed as inhibition of cell growth measured after 72 hrs by MTT assay. Type of data set: functional, cell-based. The conditions noted are these: a 172. In outline:
as §1

Data set [6] addresses T1, Protein disulfide-isomerase. The experiment in a line: Inhibition of recombinant human N-terminal His-tagged PDI expressed in Escherichia coli BL21 (DE3) pLysS assessed as reduction in enzyme-mediated bovine insulin aggregation at 40 uM measured after 1 hr in presence of 5 mM NAC. Put shortly: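 Compounds pretreated with NAC for 30 min at 37 °C, then added to the insulin reductase assay at final 40 μM compound with 0, 1, 2 or 5 mM NAC. The assay uses 0.4 μM PDI preincubated 1 h at 37 °C, then DTT and bovine insulin, read at 620 nm, with % activity at 80 min.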
Target sequence in this assay (P07237 18-508 limits assumed): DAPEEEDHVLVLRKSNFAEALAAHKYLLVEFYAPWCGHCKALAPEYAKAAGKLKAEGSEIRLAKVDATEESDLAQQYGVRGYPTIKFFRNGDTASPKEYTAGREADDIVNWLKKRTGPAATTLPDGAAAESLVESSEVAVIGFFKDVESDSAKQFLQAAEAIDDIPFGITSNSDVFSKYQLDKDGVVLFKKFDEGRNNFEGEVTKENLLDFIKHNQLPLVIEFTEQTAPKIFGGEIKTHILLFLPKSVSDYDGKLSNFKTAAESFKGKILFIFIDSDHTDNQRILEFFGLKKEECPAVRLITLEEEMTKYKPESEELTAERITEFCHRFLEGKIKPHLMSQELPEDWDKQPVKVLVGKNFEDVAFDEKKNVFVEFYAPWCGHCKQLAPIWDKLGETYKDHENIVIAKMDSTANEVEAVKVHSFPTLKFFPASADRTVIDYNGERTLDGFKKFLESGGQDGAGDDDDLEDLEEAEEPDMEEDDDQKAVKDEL

The subject of data set [7] is U-87 MG. Kind of data set: Down regulation of cleaved MMP2 expression in human U87MG cells at 0.25 uM measured after 24 hrs by Western blot analysis. The conditions noted are these: U-87MG ATCC. In kind it is functional, cell-based.
Data set [8] concerns U-87 MG. Kind of data set: Inhibition of colony formation in human U87MG cells […] by crystal violet staining based assay. In kind it is functional, cell-based. The conditions noted are these: U-87MG ATCC. In outline:
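Clonogenicity: U87MG cells seeded at 200 cells/well, left overnight, treated 24 h, then medium replaced and cells grown ten days. Stained 30 min with crystal violet, washed, imaged; normalized well intensity from three independent experiments.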

Data set [9] deals with T1, Protein disulfide-isomerase. Kind of data set: Binding affinity to recombinant human N-terminal His-tagged PDI expressed in Escherichia coli BL21 (DE3) pLysS assessed as change in melting temperature at 100 uM by ROX dye based thermal shift assay. Put shortly:
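Purified wild-type, C53S/C397S or H256A PDI at 0.5 mg/mL in 50 mM Tris, pH 7.0, with or without 100 μM compound, was mixed with ROX dye in a 20 µL well. DMSO (5% in buffer) was the control. Samples were heated 25–99 °C at 1 °C/min, and the Boltzmann melting temperature shift versus DMSO was reported. Mean ± SD of three experiments.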
Target sequence in this assay (P07237 18-508 limits assumed): as above

The target is the same in data set [10]. Kind of data set: Inhibition of recombinant human N-terminal His-tagged PDI expressed in Escherichia coli BL21 (DE3) pLysS at 100 uM measured after 1 hr by ANS dye based fluorescence spectra analysis. In outline: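 ANS spectral scan: PDI incubated with 100 μM compounds or matching DMSO in TBS for 1 h at 37 °C. ANS then added and incubated 20 min at 25 °C in the dark. Fluorescence spectrum recorded with excitation 370 nm, emission 400–700 nm.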
Target sequence in this assay (P07237 18-508 limits assumed): as above

Data set [11] concerns A 172. The experiment in a line: Induction of endoplasmic reticulum stress in human A172 cells assessed as increase in GRP78 expression at 1 uM measured after 24 hrs by Western blot analysis. Type of data set: functional, cell-based. On the technique in general: In western blotting, separated proteins are transferred to a membrane and probed.
Data set [12] deals with U-87 MG. The experiment in a line: Induction of endoplasmic reticulum stress in human U87MG cells assessed as increase in GRP78 expression at 1 uM measured after 24 hrs by Western blot analysis. In kind it is functional, cell-based. The conditions noted are these: U-87MG ATCC. Put shortly:
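ER-stress immunoblot: 0.5 x 10^6 U87MG cells/well treated for 24 h with 20 µM analogues, 1 µM PACMA31 or DMSO; tunicamycin 10 µg/mL for 2 or 24 h as positive control. Lysis in Tris/NaCl/Triton/SDS buffer with sonication; 30 µg protein on 10% gels, transferred to PVDF, GRP78 probed, fluorescence imaging.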

The test system of data set [13] is A 172. The experiment in a line: Antimigratory activity against human A172 cells assessed as reduction in cell migration towards wound area measured after 24 hrs by Giemsa staining based microscopic analysis. Type of data set: functional. In outline:
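A172 cells plated at 50,000 cells/well, incubated overnight at 37 °C, 5% CO2, then held 24 h in serum-free DMEM. A scratch was made, compounds were added, and cells grew 24 h until DMSO-control wells closed. Cells were Giemsa-stained and imaged at 10X.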

In data set [14] the test system is U-87 MG. The experiment in a line: Down regulation of MMP9 expression in human U87MG cells at 0.25 uM measured after 24 hrs by Western blot analysis. The conditions noted are these: U-87MG ATCC. In kind it is functional, cell-based.
The next data set has as its system D54 cell line. Kind of data set: Inhibition of colony formation in 1 to 6 Gy-irradiated human D54 cells at 0.05 uM measured after 10 to 12 days by crystal violet staining based assay. Type of data set: functional, cell-based. In outline:
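D54 cells irradiated at 0, 1, 2, 4 or 6 Gy and plated immediately at 200–1000 cells/well according to dose. Treated with DMSO, 0.05 μM PACMA31 or 1 μM compounds, grown 10–12 days, then colonies stained with 0.1% crystal violet.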

The target in data set [15] is 72 kDa type IV collagenase (Homo sapiens) (UniProt P08253). The experiment in a line: Inhibition of MMP2 activity in human U87MG cells at 0.25 uM […] by gelatin zymographic method. Type of data set: cell-based.
72 kDa type IV collagenase (Homo sapiens), sequence (P08253 110-660 limits assumed): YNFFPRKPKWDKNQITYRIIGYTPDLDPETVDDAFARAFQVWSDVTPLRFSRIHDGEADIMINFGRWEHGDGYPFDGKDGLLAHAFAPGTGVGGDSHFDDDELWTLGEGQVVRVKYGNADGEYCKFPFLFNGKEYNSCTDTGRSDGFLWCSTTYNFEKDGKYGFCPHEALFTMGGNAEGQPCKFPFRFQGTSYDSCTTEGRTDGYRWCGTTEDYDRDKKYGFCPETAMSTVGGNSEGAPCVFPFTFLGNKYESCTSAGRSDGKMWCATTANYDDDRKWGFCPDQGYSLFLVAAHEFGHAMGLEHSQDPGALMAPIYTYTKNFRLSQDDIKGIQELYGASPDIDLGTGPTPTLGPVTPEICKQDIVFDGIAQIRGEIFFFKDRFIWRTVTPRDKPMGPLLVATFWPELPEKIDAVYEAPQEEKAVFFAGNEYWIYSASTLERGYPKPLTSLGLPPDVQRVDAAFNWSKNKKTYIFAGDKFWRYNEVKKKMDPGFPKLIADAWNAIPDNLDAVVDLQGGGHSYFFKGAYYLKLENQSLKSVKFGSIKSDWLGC
Data set [16] deals with Eukaryotic translation initiation factor 2 subunit 1 (Homo sapiens) (UniProt P05198). Kind of data set: Induction of EIF2alpha phosphorylation in human A172 cells at 1 uM measured after 2 hrs by Western blot analysis. Type of data set: cell-based.
Eukaryotic translation initiation factor 2 subunit 1 (Homo sapiens), sequence (P05198 whole entry): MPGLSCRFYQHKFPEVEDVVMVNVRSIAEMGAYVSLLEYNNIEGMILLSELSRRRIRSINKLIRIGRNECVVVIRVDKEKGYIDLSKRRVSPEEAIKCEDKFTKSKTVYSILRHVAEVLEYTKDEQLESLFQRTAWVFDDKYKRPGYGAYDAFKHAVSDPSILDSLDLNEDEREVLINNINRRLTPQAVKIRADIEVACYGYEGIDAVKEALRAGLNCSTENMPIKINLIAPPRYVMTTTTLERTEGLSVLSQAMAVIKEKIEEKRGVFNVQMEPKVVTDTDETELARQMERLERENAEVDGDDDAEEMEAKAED
For data set [17] the target is unchanged. The experiment in a line: Induction of EIF2alpha phosphorylation in human U87MG cells at 1 uM measured after 2 hrs by Western blot analysis. Type of data set: cell-based. Put shortly: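 eIF2α phosphorylation in U87MG cells after 2 h with 1 µM PACMA31 or 20 µM analogues; tunicamycin 10 µg/mL as comparator. Lysates (Tris/NaCl/Triton/SDS, sonicated) quantified by BCA; 30 µg protein separated on 10% gels, blotted to PVDF, probed for phospho-eIF2α, detected by fluorescence.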

Data set [18] has as its system A 172. The experiment in a line: Antimigratory activity against human A172 cells at 30 uM measured after 4 hrs by Giemsa staining based transwell migration assay. Type of data set: functional, cell-based. Put shortly:
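A172 cells (1 x 10^5) were treated with compound and seeded into inserts with 8.0 μm PET membrane in serum-free medium. DMEM with 10% FBS was in the lower well; wells without FBS served as control. After 4 h, migrated cells were Giemsa-stained and imaged at 10X, 5 fields per well.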

pIC50: −log10 of the molar value. Calls of active or inactive are those of the source. The rule behind the calls is not given here.

Consider `N#Cc1cccc(/C=C/C(=O)c2ccc(S(=O)(=O)NC3CC3)cc2)c1`, for which the IC50 result (in data set [1]; in the data set with U-87 MG [3]; in the data set with A 172 [5]) was “Nd(Insoluble)” in each case. Further, the solubility result in data set [2] is listed as “Insoluble”. Also, in data set [4], the negative-log IC50 (pIC50) was 5.98.

For `C#CC(=O)N(c1ccc(OC)cc1OC)C(C(=O)NCC(=O)OCC)c1cccs1` (stereo not given), the inhibition result (in [6]; in [10]; with D54 cell line) was “inactive” throughout. The result in the data set with U-87 MG [7], in the data set with A 172 [11], in the data set on U-87 MG [12], with U-87 MG [14] and in the data set on A 172 [18] was Active. For the same compound, the inhibition entry with U-87 MG [8] is “Dose-dependent effect”. In addition, the ΔTm in [9] was determined as 0.03 °C. Also, the Activity entry in the data set on A 172 [13] was “Dose-dependent effect”. In addition, the pIC50 in [4] was 4.97. The inhibition entry in data set [15] is “Active”. Further, the result in data set [16] and in data set [17] was inactive.
